The nature of this data set: Toxicity liver stage against HepG2, at 10uM. It counts as cell-based. Also noted: test concentration 10 uM, cell line HepG2-A16-CD81EGFP. Particulars: human, HepG2-A16-CD81EGFP cells; read-out: INHIBITION
The gist of the method: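 Uninfected HepG2-A16-CD81EGFP cells, 3 × 10^3 per well, 1536-well, plated on prespotted compound at 10 μM final, parasite-free screening media added to match infected plates; puromycin 10 μM positive, DMSO 0.5% negative; run in parallel with 48 h PbLuc assay at 37 °C, 5% CO2; viability by CellTiter-Glo luminescence, normalized to controls.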
With `CCC[C@@H]1CN(Cc2cc3c(cc2OC)OCO3)C[C@H]1C(=O)O`, the cytotoxicity at 10 µM was -2.7%.
To `CNC(=O)c1cc2c(nc1NCC(C)C)CCN(c1ccncn1)CC2` belongs 7.95%.
To `CN1CC(=O)N(c2cnn(C)c2)CC12CCN(Cc1cccnc1)C2` (configuration not stated) belongs -1.69%; to `O=C(NC1CC1)c1nc(COc2ccc3c(c2)OCO3)no1`, 3.97%.
With `Cc1nn(C)c2ncnc(N3CCCC(OCc4ccccn4)C3)c12` (configuration not stated), the cytotoxicity at 10 µM came to 7.96%.
`CCCNC(=O)CN1CCOC(CC)C1` (configuration not stated): the cytotoxicity at 10 µM worked out at 2.98%.
In the case of `COCC(=O)N1CCCC(C)(c2nncn2C)C1` (configuration not stated), the cytotoxicity at 10 µM came to 4.08%.
To `O=C(Nc1nncs1)NC1CCc2ccccc21` (configuration not stated) belongs -10%; to `COc1cc2nc(C)n(CC(=O)NCC(C)C)c(=O)c2cc1OC`, -4.76%; to `NS(=O)(=O)CCNC(=O)c1ccc(OCc2ccccc2)nc1`, 6.85%.
Regarding `Cc1cc(NCC2(O)CCOCC2)c2ccccc2n1`, the cytotoxicity at 10 µM is -13.3%.
To `Cc1cccc(CN2CCC3(CCCN(C(=O)NC4CC4)C3)C2=O)n1` (configuration not stated) belongs 12.2%; to `CC(=O)NCC1CCN(Cc2nc(C3CC3)no2)CC1`, -4.12%; to `O=C(Nc1ccccc1OCC1CCCCO1)c1ccc(O)nc1` (configuration not stated), 5.41%.
To `CCN(Cc1ccncc1)CC1(O)CCN(C(=O)c2cccc(C)n2)C1` (configuration not stated) belongs -4.08%.
As to `CC(C)(N)c1nc(C(F)F)cc(=O)[nH]1`, the cytotoxicity at 10 µM was found to be 11.9%.
With `CC(C(=O)N1CCN(C(=O)c2ccc(F)cc2F)CC1)n1ccnc1` (configuration not stated) the figure was 1.63%; with `COc1cccc(CN2C[C@@H]3COC[C@]3(COCc3ccncc3)C2)c1`, 3.52%; with `COc1cccc(OC)c1CNC(Cc1ccsc1)c1ccc(C)cn1` (configuration not stated), 2.75%.
For `Cc1cc(=O)n(CCNC(=O)c2ccccc2Cl)cn1`, the cytotoxicity at 10 µM was -5.07%.
With `O=C1CSC(c2ccccc2)c2c(n(C3CCOCC3)[nH]c2=O)N1` (configuration not stated) the figure was -4.69%; with `COCCNc1nc(NCCc2ccccc2)nc2nccnc12`, 9.97%.
With `Cc1ncccc1NC(=O)[C@@H]1C[C@@H]2CCN(Cc3cccs3)C[C@H]2O1` the figure was -72.9%; with `COCCN1CCN(CC(=O)NC2(C#N)CCCC2)CC1`, 3.5%; with `CC1c2ncc(COCC3CC3)n2CCN1C(=O)c1ccnnc1` (configuration not stated), 4.66%.
To `O=C(C1CC=CC1)N1CCC2(CC1)CN(Cc1ccccn1)CCO2` belongs -10.1%.
For `O=C(c1cocn1)N1C[C@@H]2CN(CC3CC3)CCO[C@@H]2C1`, the cytotoxicity at 10 µM is -2.29%.
In the case of `CCc1ccc(CN(C(=O)CCn2cc(S(N)(=O)=O)cn2)C2CC2)cc1`, the cytotoxicity at 10 µM is 6.37%.
To `O=C1CCC2(CCOC2)CN1Cc1ccc2nsnc2c1` (configuration not stated) belongs -7.73%; to `N#Cc1nccnc1N1CCC(c2nc(C(F)(F)F)c[nH]2)CC1`, 4.25%; to `Cc1nn(C)c2ncc(NC(=O)N(C)Cc3cc(Cl)cn3C)cc12`, 2.73%.
In the case of `Cc1cnn(CCNCc2csc(-c3ccc(C)o3)n2)c1`, the cytotoxicity at 10 µM was -1.64%.
With `CCN1CC(COC(C)(C)C)Oc2ccncc2S1(=O)=O` (configuration not stated) the figure was -3.43%.
With `COc1ccc(C(=O)NC2COc3ccccc3C2)cc1OCC(=O)O` (configuration not stated) the figure was -2.18%; with `Cc1cc(N(C)C)nc(C2(C)CCCNC2)n1` (configuration not stated), 1.03%.
With `CN(Cc1ccc(F)c(F)c1)C(=O)CCc1nc(-c2nnc[nH]2)no1` the figure was -43.6%; with `CC(C)(C)C(=O)N1CCCc2c(cnn2-c2ccccc2)C1`, 7.15%.
Take `Cn1ccnc1CN(Cc1ccccn1)Cc1ccccc1Cl`: the cytotoxicity at 10 µM is 11.5%.
Consider `CN(C)c1ccc(C(=O)N2CCCC2c2ccc(Cl)cc2)cc1` (configuration not stated), for which the cytotoxicity at 10 µM amounted to 1.21%.
To `Cc1cccc(NC(=O)CCNCc2c(C)nn(C)c2N(C)C)n1` belongs 7.82%; to `COc1cc2c(cc1CN1CCn3c(CO)nnc3C1)CCC2`, -4.05%.
With `CN(C)c1cc(C(=O)N2CCCCC2Cn2cccn2)ccn1` (configuration not stated), the cytotoxicity at 10 µM was -23%.
With `CCn1nc(C)c(CNC(=O)NCC(C)(O)c2ccsc2)c1C` (configuration not stated) the figure was 7.59%; with `COCCc1ncc(CN2CCC(Oc3ccccc3C)CC2)cn1`, 4.67%.
With `COCC[C@]1(O)CCN(CC(=O)NCc2ccccn2)C[C@H]1C` the figure was 7.8%.
To `O=C(NCc1cccnc1)N1CCc2ncnc(C3CC3)c2CC1` belongs -144%; to `COc1ccc(C(=O)C2CCCN(CCc3ccccc3)C2)c(OC)c1` (configuration not stated), 7.8%; to `Cc1nc(CNC(=O)CCN2CCN(c3ccccn3)CC2)oc1C`, -4.97%.
Consider `CC(=O)N1CCCC1c1nccnc1Nc1cccc(C)n1` (configuration not stated), for which the cytotoxicity at 10 µM came out at 1.31%.
As for `CCO[C@@H]1CN(Cc2scnc2C)[C@@H]2CCCO[C@@H]21`, the cytotoxicity at 10 µM was -151%.
As for `CCOCC(=O)NCC1Cn2nnc(-c3cccc(F)c3)c2CO1` (configuration not stated), the cytotoxicity at 10 µM was -1.29%.
With `Cn1nc(C2CN(C(=O)c3cscn3)C2)c2nccnc21` the figure was 2.21%; with `CCCc1nnc(N2CCN(c3cccc(OC)c3)C(=O)C2)o1`, 9.52%; with `CCc1ncnc2c1CCN(S(=O)(=O)CC)CC2`, -105%.
As to `CN1CCN(C[C@H]2OC[C@@H]3CCN(C(=O)c4cnccn4)C[C@@H]32)CC1`, the cytotoxicity at 10 µM was 12%.
For `CCN(CC)C(=O)CN1CCCC1c1nc(C)c2c(n1)N(C)C(=O)CC2` (configuration not stated), the cytotoxicity at 10 µM was 3.1%.
With `CC(C)c1ccc(OCCC(=O)N2CCC(C(N)=O)CC2)cc1` the figure was -11.5%; with `CN(Cc1cc(C2CC2)[nH]n1)Cc1cc2ccc(F)cc2[nH]c1=O`, 7.84%.
To `CCOc1ccccc1OC1CCN(C(=O)c2csnn2)CC1` belongs -5.5%; to `CC(C)NC(=O)CN(C)C(=O)c1csc(Cc2ccccc2F)n1`, 3.24%; to `CN1CCC(C(=O)N2CCN(Cc3cccc(Cl)c3)CC2)CC1=O` (configuration not stated), 5.44%.
With `CCOc1cccc(C(=O)NCCC(=O)NCc2ccncc2)c1` the figure was 0.961%.
Take `CCC(NC1CSCCSC1)c1ccc(S(C)(=O)=O)cc1` (configuration not stated): the cytotoxicity at 10 µM is -8.06%.
To `COCCN1CC(=O)c2sc(NCc3ccccc3)nc2C1` belongs -6.77%; to `Cc1cccc(CN2C(=O)CC[C@@H]3[C@H]2CCN3Cc2nccn2C)n1`, -81.9%; to `O=C(Cc1cccs1)NCc1ccnc(OC2CCOCC2)c1`, -1.22%.
On to `CC(C)(C)c1nc(CN2CCCC2Cn2cccn2)no1` (configuration not stated), for which the cytotoxicity at 10 µM is 0.222%.
With `CC[C@@H](C)[C@@H](N)C(=O)Nc1cccc(-c2cnc(N)nc2)c1`, the cytotoxicity at 10 µM stood at 0.942%.
Turning to `CC(C)=CCN1CCC2(CC1)CC(=O)N(Cc1cc(F)cc(F)c1)C2`, the cytotoxicity at 10 µM was 0.308%.
With `CN(Cc1ccc(F)cc1)CC1(O)CCN(C(=O)c2ccsc2)C1` (configuration not stated) the figure was -28.2%; with `COCc1cc(CN(C)C(=O)CCC(=O)Nc2cc(C)ccc2F)n[nH]1`, -14.5%.
To `CCOc1nnc(CNC2CCCN(c3ccc(C)nn3)C2)s1` (configuration not stated) belongs -9.31%; to `C=C(C)COCCNC(=O)C1CCCN1C(C)=O` (configuration not stated), -10.7%.
With `O=C(C1COCCO1)N1CCN(CC(F)(F)F)c2ccccc21` (configuration not stated) the figure was 7.36%.
As to `Cc1ccc(C)c(OC2CCN(C(=O)CNc3ccccc3Cl)CC2)c1`, the cytotoxicity at 10 µM was 40.2%.
With `CCc1ccc(S(=O)(=O)N2CCCn3ncnc32)s1` the figure was -0.908%; with `CCN1CCN(C(=O)c2ccc(=O)n(C)c2)c2ccccc21`, -1.64%; with `Cc1cc(C(=O)N(C)C2CCN(C)C2)c2ccc(F)cc2n1` (configuration not stated), -2.55%.
With `CCC1CCCCCN1C(=O)c1cc(C#N)c(SC)[nH]c1=O` (configuration not stated) the figure was 12%; with `CC(C)C(O)CNC(=O)Nc1cnn(C(C)C)c1` (configuration not stated), 3.57%.
Consider `CC[S+](CC)[c-]1c(=O)[nH]c(=O)n(CCc2ccc(F)cc2)c1=O`, for which the cytotoxicity at 10 µM was 4.12%.
To `O=C(O)c1cccc(CC2CCN(c3ncccn3)CC2)c1` belongs -134%; to `N#CC1(C(=O)N2CCN(Cc3ccon3)CC2)CCC1`, -5.97%; to `CCc1cnc(CN(C)C2CCN(CC3CCC3)C2)o1` (configuration not stated), -5.99%.
With `CC[C@H](C)[C@H](N)C(=O)Nc1nc(-c2cnc(N3CCOCC3)nc2)cs1` the figure was -8.72%; with `CC(NC(=O)CCOc1ccccc1Cl)c1nnc2n1CCC2` (configuration not stated), -6.46%; with `CC(C)(C)CCN1CCN(Cn2nccc2-c2cccnc2)CC1`, 23.2%.
To `CC(C)CNC(=O)CSc1nnc(OC(C)C)s1` belongs 1.97%; to `COc1ccc(-c2cc(C3CCCCCN3S(=O)(=O)N(C)C)on2)cc1` (configuration not stated), 2.24%.
As for `Cc1n[nH]c(C2CN(C(=O)c3cc4c(s3)CCC4)CCO2)n1` (configuration not stated), the cytotoxicity at 10 µM was -5.65%.
With `CC(CNC(=O)c1ccn(-c2ccc(F)cc2)n1)Cn1cccn1` (configuration not stated), the cytotoxicity at 10 µM is -41.4%.
To `COc1ccc(NC(C)C(=O)N2CCN(c3ncccn3)CC2)cn1` (configuration not stated) belongs -4.71%; to `C[C@@H](NC(=O)c1ccc(Cl)cc1)c1onc(-c2cccnc2)c1C(=O)O`, -1.6%; to `CN(Cc1ccccc1)CC(C)(C)NC(=O)c1cnns1`, -3.67%.
With `COc1nc2c(cc1C(=O)N1CCCCC1c1ccccn1)CCC2` (configuration not stated) the figure was -12.5%; with `Cc1cc(N2CCC(NC(C)Cc3ccsc3)CC2)nc(C)n1` (configuration not stated), -7.73%; with `COCC(=O)N1CCC2(CC1)CC(COC)N(Cc1ccccn1)C2` (configuration not stated), -101%.

The values above are taken from ChEMBL document CHEMBL4513216, “Probing the Open Global Health Chemical Diversity Library for Multistage-Active Starting Points for Next-Generation Antimalarials” (ACS Infect Dis, 2020).
